Publication PMC7027977 (Clinical Pharmacology and Therapeutics, 2019)
“And” between values parts separate entries of the source, which are not always exact repeats. Equal values may be shown once. Read-outs that look alike come from different tables or passages of the source.

Columns and labels:
[1] = Population pharmacokinetic analysis of upadacitinib IR formulation; type: in vivo, human
Method in brief: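 A population PK model previously built for healthy subjects and RA patients was the starting model. It was fitted to sparse CELEST plasma concentrations: weeks 2–16, validated LC-MS, sampling time relative to last dose recorded. Covariate effects were judged by differences in Cave between covariate groups. Dose was tested as a covariate on model parameters to assess dose proportionality.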

[2] = type: in vivo, human; conditions: healthy subjects, ER formulation study
Method in brief: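 ER absorption parameters were estimated from phase I data in healthy volunteers given the extended-release formulation. They were then incorporated into the exposure–response models to simulate ER q.d. regimens.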

[3] = cited from earlier work
[4] = tested on: subjects with moderate‐to‐severe active Crohn's disease; assay: Regression; type: in vivo, human; conditions: Cave as exposure metric; week 12/16
Method in brief: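 SES-CD came from centrally read ileocolonoscopy at screening and at a randomly assigned week 12 or 16, with the two weeks pooled. End points were endoscopic response 25% and 50% and endoscopic remission, with nonresponder imputation. Regression Emax models related them to individual steady-state Cave over the dosing interval. The study used placebo and 3–24 mg b.i.d. or 24 mg q.d. IR oral dosing.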

[5] = type: in vivo, human; conditions: for Cmax: human, plasma, oral
Method in brief: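 Patients with Crohn's disease took oral IR tablets at 3, 6, 12 or 24 mg b.i.d. or 24 mg q.d. for a 16-week induction. Sparse plasma samples were taken at weeks 2, 4, 8, 12 and 16, with time from last dose recorded, and assayed by validated LC-MS. Steady-state Cmax and Cmin came from empirical Bayesian individual estimates. Cave = Dose/(CL/F × dosing interval). Values are median (5th–95th percentiles).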

[6] = tested on: patients with CD; conditions: cited from earlier work
[7] = 3 mg b.i.d. IR, steady-state, CD patients, CELEST
[8] = 6 mg b.i.d. IR, steady-state, CD patients, CELEST
[9] = 12 mg b.i.d. IR, steady-state, CD patients, CELEST
[10] = 24 mg b.i.d. IR, steady-state, CD patients, CELEST
[11] = 24 mg q.d. IR, steady-state, CD patients, CELEST

## CC[C@@H]1CN(C(=O)NCC(F)(F)F)C[C@@H]1c1cnc2cnc3[nH]ccc3n12 [Upadacitinib]
[1]; 3–24 mg b.i.d.
  dose proportionality of exposure: approximately dose‐proportional
[1]; creatinine clearance 50 mL/minute vs 110 mL/minute
  higher Cave with renal impairment: 28%
[1]; population PK
  CL/F in subjects with CD relative to healthy subjects: comparable
  lower clearance in subjects with RA compared with non‐RA subjects: 22% and ~ 20%
[1]; population PK covariate
  higher Cave in women compared with men: 18%
  lower CL/F in women compared with men: 15%
  lower Vc/F in women compared with men: 25%
[1]; renal impairment, sex, bodyweight covariates
  difference in Cave among different covariate groups: < 30%
[1]; same dose
  lower Cave in subjects with CD than in subjects with RA: ~ 20%
[1]; subjects with CD
  Intersubject variability in CL/F: 41%
  Intersubject variability in Vc/F: 29%
[2]
  bioavailability of ER formulation relative to IR formulation: 74%
[3]; 3–48 mg IR or 7.5–45 mg ER, ref 21,23 (data on file at AbbVie)
  dose proportionality of plasma exposures: dose‐proportional
[3]; IR formulation
  functional half‐life: 3 to 4 h
[3]
  increase in bioavailability from the ER formulation after a high‐fat meal: ~ 20%
[3]; more extensive dataset in subjects with RA
  relative bioavailability of ER formulation: 76%
[3]; oral, IR formulation
  time to reach maximum plasma concentration: 1 to 2 h
[3]; phase I study, healthy subjects
  exposure of ER 15 mg and 30 mg q.d. vs IR 6 mg b.i.d. and 12 mg b.i.d.: equivalent Cave and similar Cmax and Cmin
[4]
  EC50 for endoscopic remission: 0.027 µg/mL
  EC50 for endoscopic response 50%: 0.026 µg/mL
[5]; [7]
  Cave, median (5th to 95th percentiles): 6.9 (4.6–14.1) ng/mL
  Cmin, median (5th to 95th percentiles): 1.2 (0.4–6.6) ng/mL
[5]; [8]
  Cave, median (5th to 95th percentiles): 14.9 (7.6–25.2) ng/mL
  Cmin, median (5th to 95th percentiles): 2.6 (0.2–7.5) ng/mL
[5]; [9]
  Cave, median (5th to 95th percentiles): 26.7 (8.5–49.6) ng/mL
  Cmax, median (5th to 95th percentiles): 80.7 (25.3–124) ng/mL
  Cmin, median (5th to 95th percentiles): 4.9 (0.2–25.2) ng/mL
[5]; [10]
  Cave, median (5th to 95th percentiles): 55.1 (29.8–91.8) ng/mL
  Cmin, median (5th to 95th percentiles): 7.8 (1.8–20.7) ng/mL
[5]; [11]
  Cave, median (5th to 95th percentiles): 25.1 (13.6–92.0) ng/mL
  Cmin, median (5th to 95th percentiles): 1.7 (0.3–34.2) ng/mL
[5]; 3 mg
  Cmax: 21.8 ng/mL
[5]; 6 mg
  Cmax: 40.2 ng/mL
[5]; 24 mg
  Cmax: 161 ng/mL

## C[C@@H]1CCN(C(=O)CC#N)C[C@@H]1N(C)c1ncnc2[nH]ccc12 [tofacitinib]
[6]; two phase II studies
  efficacy in patients with CD: did not demonstrate efficacy

## O=C(Nc1nc2cccc(-c3ccc(CN4CCS(=O)(=O)CC4)cc3)n2n1)C1CC1 [Filgotinib]
[6]
  efficacy in CD: has shown efficacy
